Reference: ChEMBL document CHEMBL1121883, “1-(Naphthylalkyl)-1H-imidazole derivatives, a new class of anticonvulsant agents” (J Med Chem, 1981)

Assays:
Format in all cases: functional
[1] = tested on: Mus musculus; test: Protective index is defined as ND50 (i.p.) divided by MES ED50(i.p.)
Method in brief: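 Ratio of ND50 from the wire traction test to MES ED50, both measured by the same route (ip or oral) in the same animals. Quantal dose-response data for each were evaluated by Litchfield-Wilcoxon.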

[2] = tested on: Mus musculus; test: Dose of compound causing a neurological deficit in 50% of mice after ip administration; 19-38
Method in brief: (§1)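 Traction test in male Hilltop ICR-derived mice (19-30 g, groups of 8-10) just before electroshock, 15 min after ip or 30 min after oral dosing. Mice placed on a 16-gauge, 65-cm copper wire 40 cm above the table; deficit scored as failure to stay on for 10 s. ND50 with 95% limits by Litchfield-Wilcoxon.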

[3] = tested on: Mus musculus; test: Compound was evaluated for anticonvulsant activity by maximal electroshock assay(MES) in mice after ip administration; 8-16
Method in brief: (§2)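 Male Hilltop ICR-derived mice (19-30 g), groups of 8-10, dosed ip with compound or aqueous vehicle. After 15 min pretreatment, a transcorneal 60-Hz, 50 mA shock was given for 0.2 s. Just before the shock, each mouse was tested on a horizontal wire (10 s). Quantal data were analysed by Litchfield-Wilcoxon to give ED50 with 95% confidence limits.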

[4] = tested on: Mus musculus; test: Compound was evaluated for anticonvulsant activity by maximal electroshock assay(MES) in mice after ip administration; 8-17; method in brief: as §2
[5] = tested on: Mus musculus; test: Dose of compound causing a neurological deficit in 50% of mice after ip administration; 45-89; method in brief: as §1

CCOC(Cn1ccnc1)c1ccc2ccccc2c1 (stereo unspecified)
PI [1]: 2.5
ND50 [2]: 27 mg/kg
ED50 [3]: 11 mg/kg

Cl.OC(CCn1ccnc1)c1ccc2ccccc2c1 (stereo unspecified)
ED50 [4]: 13 mg/kg
PI [1]: 4.9
ND50 [5]: 64 mg/kg
